Measurements from different studies.
Compare with care: the assays were run in different laboratories.
PDGFRA V561D: Platelet-derived growth factor receptor alpha (PDGFRA, Homo sapiens, UniProt P16234, V561D)
PDGFRA D842V: Platelet-derived growth factor receptor alpha (PDGFRA, Homo sapiens, UniProt P16234, D842V)
PDGFRA: Platelet-derived growth factor receptor alpha (PDGFRA, Homo sapiens, UniProt P16234)

| SMILES | target | observed | mode | technique | tested at | measurement | result |
| --- | --- | --- | --- | --- | --- | --- | --- |
| CNC(=O)c1cc(Oc2ccc(NC(=O)Nc3ccc(Cl)c(C(F)(F)F)c3)cc2)ccn1 | PDGFRA V561D | enzyme activity | inhibitor | – | 10 µM | inhibition | 100% |
| Cc1ccc(NC(=O)c2ccc(C)c(C(F)(F)F)c2)cc1C#Cc1nn(C2CCC(O)CC2)c2ncnc(N)c12 (stereo not shown) | PDGFRA D842V | enzyme activity | inhibitor | – | 10 µM | remaining activity | 0% |
| COc1cc2ncnc(Nc3ccc(Oc4ccccc4)cc3C)c2cc1OC | Platelet-derived growth factor receptor alpha (PDGFRA, Homo sapiens, UniProt P16234, T674I) | enzyme activity | inhibitor | – | 1 µM | inhibition | 0% |
| CNC(=O)Nc1ccc2c(c1)[C@@]1(CC2)OC(=O)N(CC(=O)N(Cc2ccc(F)cc2)[C@@H](C)C(F)(F)F)C1=O | PDGFRA | cell-free assay | – | competition with immobilised ligand | 1 µM | remaining binding | 83% |
| CCCOc1ccc(OC)c(F)c1C(=O)c1ccc(C(=O)N[C@@H]2CNC[C@H]2NC(=O)c2ccc3[nH]ncc3c2)cc1 | PDGFRA D842V | enzyme activity | inhibitor | – | 10 µM | remaining activity | 12% |
| COc1cc2ncnc(Nc3ccc(Oc4ccccc4)c(C)c3C)c2cc1OC | PDGFRA D842V | enzyme activity | inhibitor | – | 1 µM | inhibition | 3% |
| Nc1ncnc2occ(-c3ccc(NC(=O)Nc4cc(C(F)(F)F)ccc4F)cc3)c12 | PDGFRA | enzyme activity | inhibitor | – | 20 µM | remaining activity | 0.05% |
| Cc1ccc(C(=O)Nc2ccc(CN3CCN(C)CC3)c(C(F)(F)F)c2)cc1C#Cc1cnc2cccnn12 | PDGFRA | enzyme activity | inhibitor | – | 23.5 nM | remaining activity | 5.3% |
| CN([C@@H]1CCc2c(CC(=O)O)c3cc(S(C)(=O)=O)ccc3n2C1)S(=O)(=O)c1ccc(F)cc1 | PDGFRA | cell-free assay | – | competition with immobilised ligand | 1 µM | remaining binding | 100% |
| Cc1ccc(NC(=O)c2ccc(CN3CCN(C)CC3)cc2)cc1Nc1nccc(-c2cccnc2)n1 | PDGFRA | enzyme activity | inhibitor | – | 0.5 µM | activity vs control | 5.9% |
| Cc1nccc(COC(=O)N2C[C@@H]3[C@@H](CNC(=O)c4ccc5[nH]nnc5c4)[C@@H]3C2)n1 | PDGFRA | cell-free assay | – | competition with immobilised ligand | 1 µM | remaining binding | 80% |
| COc1cc(-c2cc(-c3ccc(N4CCNCC4)cc3)cnc2N)cc(OC)c1OC | PDGFRA V561D | enzyme activity | inhibitor | – | 0.1 µM | inhibition | 45% |
| Cc1cc(NC(=O)c2cccc3cc(-c4cccc5[nH]nc(N)c45)ccc23)ccc1F | PDGFRA V561D | enzyme activity | inhibitor | – | 0.1 µM | activity vs control | 4% |
| Cc1nc(Cc2cccc(C(F)(F)F)c2)sc1-c1ccc(C(N)=O)nc1 | PDGFRA | cell-free assay | – | competition with immobilised ligand | 1 µM | remaining binding | 88% |
| CC(C)(C)c1nc2c(s1)c1nc(N)ncc1c1ccc(NS(=O)(=O)c3c(F)cccc3F)c(F)c12 | PDGFRA | enzyme activity | inhibitor | radiometric | 1 µM | remaining activity | 97% |
| O=C(N1CCS(=O)(=O)CC1)N1C[C@H](c2ccc(OC(F)(F)F)cc2)C[C@H](c2nc(C3CC3)no2)C1 | PDGFRA | cell-free assay | – | competition with immobilised ligand | 1 µM | remaining binding | 100% |
| Cc1cnc(NC2CCOCC2)nc1-n1cnc(C(=O)NC(CN)c2cc(F)cc(Cl)c2)c1 (stereo not shown) | PDGFRA V561D | enzyme activity | inhibitor | radiometric | 1 µM | remaining activity | 100% |
| Cc1sc(C(=O)NC2COC2)cc1-n1cc(NC(=O)Nc2c(F)cccc2Cl)cn1 | PDGFRA | enzyme activity | inhibitor | – | 10 µM | remaining activity | 114% |
| N#CCCc1ccc2c(c1)-c1[nH]c3ccc([N+](=O)[O-])cc3c1CC(=O)N2 | PDGFRA | cell-free assay | – | – | 0.5 µM | remaining signal | 87.4% |
| Cc1ccc(C(=O)NCc2ccsc2)cc1C#Cc1cn(C(C)C)c2ncnc(N)c12 | PDGFRA V561D | enzyme activity | inhibitor | – | 1 µM | activity vs control | 1% |
| CCc1ccccc1C(=O)Nc1n[nH]c2c(C)c(F)c(C3C(C#N)=C(C)N(C)C(C)=C3C#N)cc12 | PDGFRA | cell-free assay | – | competition with immobilised ligand | 1 µM | remaining binding | 100% |
| O=C1Nc2ccc(Cl)cc2C1=Cc1cc(Cl)c(O)c(Cl)c1 | PDGFRA | cell-free assay | – | – | 0.5 µM | remaining signal | 70.3% |
